Screening data (PubChem BioAssay)
DENV2 CPE – protects cells from dengue virus 2 cytopathic effect; DENV2-infected cells, cytopathic effect rescue, plate reader; CPE inhibition, % at 9.99 µM; 350,000 tested, 1.7% active; in the data active means CPE inhibition above about 20%, passing the limit was not always enough; inconclusive means no clear call, values can overlap the other calls; tested in BHK-21 cells;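 further: 0% = median of neutral control wells and 100% = median of positive control wells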
CaV13 FRET inh – Disruptors of the CACNA1D IQ motif to Ca2+-dependent inactivation inhibitor domain association, primary screening, Förster resonance energy transfer in intact living …; inhibition, % at 12.3 µM; AID 743397; 340,000 tested, 0.098% active; HEK cells, CFP/YFP FRET ICDI-IQ, plate reader, 10 min; percent FRET-ratio fall versus neutral wells;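 active means mean replicate inhibition of at least 30% and at least 1% of replicates passing that level; inconclusive means only one of the two criteria is met; inactive means neither criterion is met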;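 further: 0% = median of the neutral control wells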
S100A4 MyoIIA – blocks human S100A4 binding to myosin IIA peptide. P26447. S100A4/TAMRA-MyoIIA peptide fluorescence polarization. inhibition, % at 10.7 µM. 360,000 tested, 0.14% active. AID 652163;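 active means mean inhibition of at least 70% across replicates, with every replicate also reaching that level; inconclusive means mean inhibition reaches 70% but some replicates fall short; inactive means mean inhibition below 70%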
Target sequence (P26447 whole entry, looked up): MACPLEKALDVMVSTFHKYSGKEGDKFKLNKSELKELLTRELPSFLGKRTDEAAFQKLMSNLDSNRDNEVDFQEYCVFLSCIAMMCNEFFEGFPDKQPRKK
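Material: human S100A4 monomer with TAMRA-labelled myosin IIA peptide; buffer or medium: HEPES pH 7.2 with CaCl2, KCl, NaCl, DTT, Triton; compound dosing: one concentration per compound; schedule: 5 min incubation before reading; benchmarks: neutral control DMSO, positive control TFP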
AF4-AF9 inh – MLL-AF4/AF9 protein interaction inhibition; P42568; AlphaScreen, biotin-AF4 peptide binding to FLAG-AF9; inhibition, % at 10 µM; 350,000 tested, 0.47% active; AID 651704;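 active means every replicate reaching a set inhibition limit, whatever the replicate mean, cut at about 25% in these data; inconclusive means mean inhibition reaches that limit but some replicates miss it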;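 further: 0% = plate neutral control median and 100% = total signal loss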
SIRT5 inh – inhibitors of human sirtuin-5 desuccinylase; AID 652115; 330,000 tested, 1.1% active; Q9NXA8; inhibition, % at 15 µM; Purified SirT5, succinyl-peptide AMC, trypsin-coupled fluorescence; in the data active means inhibition above about 15%; inconclusive means no clear call, values can overlap the other calls
Target sequence (Q9NXA8 whole entry, looked up): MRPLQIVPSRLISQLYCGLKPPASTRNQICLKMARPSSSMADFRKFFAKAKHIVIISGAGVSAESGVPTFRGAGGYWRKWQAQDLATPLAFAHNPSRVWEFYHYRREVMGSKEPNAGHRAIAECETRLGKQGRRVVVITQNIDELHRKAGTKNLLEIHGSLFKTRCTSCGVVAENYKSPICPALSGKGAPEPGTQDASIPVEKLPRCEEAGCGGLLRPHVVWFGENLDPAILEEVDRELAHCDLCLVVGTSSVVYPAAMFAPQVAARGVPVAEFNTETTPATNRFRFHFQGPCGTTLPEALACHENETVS
An asterisk follows results filed as active; ? = inconclusive; . = no result shown; ! = not confirmed by another sample. This is a sample that favours compounds with a hit; in the whole collection about 2.7% have one here.

SMILES	DENV2 CPE	CaV13 FRET inh	S100A4 MyoIIA	AF4-AF9 inh	SIRT5 inh
O=S(=O)(c1ccc(F)cc1)N1C[C@@H]2[C@H](c3ccccc31)[C@H](CO)N2Cc1ccc2c(c1)OCO2	0	.	-22	4	3
CCN(C[C@H]1[C@H](c2ccccc2)[C@@H](CO)N1CC1CC1)C(=O)c1ccccn1	21*	.	-9	-2	0
COc1ccc(S(=O)(=O)N(C)C[C@@H]2Oc3cc(C#CC4CCCC4)ccc3S(=O)(=O)N([C@H](C)CO)C[C@H]2C)cc1	-3	.	22	0	19*
CC1=C(C(=O)N(C(C)C)C(C)C)CC(CC(=O)NCCN2CCOCC2)C(=O)N1CCCN1CCCC1=O (configuration not stated)	8	-4	-6	-1	16*
CSc1ccc(C(=O)C2CCCN(C(=O)c3ccc4c(c3)OCO4)C2)cc1 (configuration not stated)	0	-5	2	2	16*
COc1ccc(S(=O)(=O)N[C@@H]2CC[C@H](CC(=O)NCc3ccccc3F)O[C@@H]2CO)cc1	1	.	14	0	-1
COc1cccc(-c2ccc(C3[C@@H]4CN(S(=O)(=O)c5cn(C)cn5)C[C@H]3N4)cc2)c1 (some centres not stated)	131*!	.	.	.	.
CC(=O)N1[C@@H]2c3ccc(C4=CCCCC4)c(=O)n3C[C@H]1[C@H](CO)[C@H]2C(=O)NC1CCCC1	5	.	-1	-3	-17
Cc1ccc(S(=O)(=O)N(C)C[C@H]2Oc3ccc(NC(=O)Nc4ccccc4)cc3C(=O)N([C@@H](C)CO)C[C@H]2C)cc1	-3	.	102*	4	4
Cc1ccccc1-c1ccc([C@@H]2[C@H]3CN(C(=O)Nc4ccccc4)CCCCN3[C@H]2CO)cc1	61*	.	-2	-4	-12
COc1ccc(NC(=O)Nc2ccc3c(c2)C(=O)N([C@@H](C)CO)C[C@@H](C)[C@@H](CN(C)Cc2ccc(C(=O)Nc4ccccc4N)cc2)O3)cc1	0	.	10	2	16*
Cc1cc(C)c2c(N)c(C(=O)c3ccccc3)oc2n1	.	-9	.	.	.
COc1ccc(S(=O)(=O)N(C)C[C@H]2Oc3ccc(NS(=O)(=O)c4c(C)noc4C)cc3C(=O)N([C@@H](C)CO)C[C@@H]2C)cc1	-7	.	20	-1	13
O=C(Nc1ccc2c(c1)[C@@H]1C[C@@H](CC(=O)N3CCOCC3)O[C@@H](CO)[C@@H]1O2)NC1CCCCC1	23*	.	18	-8	0
O=C(O)C[C@@H]1C[C@@H]2c3cc(NC(=O)C4CCOCC4)ccc3O[C@@H]2[C@H](CO)O1	28*	.	1	-3	1
COc1ccc2c3c(n(C)c2c1)[C@H](CO)NCC31CN(CC2CCOCC2)C1	-4	.	-2	35*	-3
COc1ccc2nc(N=Nc3ccc(N(C)C)cc3)sc2c1	.	-5	.	.	.
CO[C@@H]1CN(C)C(=O)c2ccc(NS(=O)(=O)c3ccc(F)cc3)cc2OC[C@H](C)NC[C@@H]1C	-4	.	9	-2	-3
O=c1[nH]c(=S)[nH]c2c1C(c1ccc(Br)cc1)c1c([nH]c(=S)[nH]c1=O)O2	-3	-19	-4	-5	67*
C[C@@H]1CN([C@H](C)CO)C(=O)Cc2cc(N(C)C)ccc2O[C@@H]1CN(C)S(=O)(=O)c1cn(C)cn1	-2	.	-24	-1	-3
O=C(Cc1ccccn1)NCC[C@@H]1CC[C@H](NS(=O)(=O)c2ccccc2)[C@H](CO)O1	-6	.	-4	0	7
O=C(Nc1ccccc1)N1CC(=O)N2[C@H](CO)[C@H](c3ccc(C#Cc4cccnc4)cc3)[C@H]2C1	16	.	-3	-3	-2
C[C@H]1CN([C@@H](C)CO)C(=O)c2cccc(NC(=O)NC3CCCCC3)c2O[C@@H]1CN(C)Cc1ccncc1	-4	.	-3	1	-2
CN(C)CC(=O)Nc1ccc2c(c1)[C@@H]1C[C@@H](CC(=O)NC3CCCCC3)O[C@H](CO)[C@@H]1O2	86*	.	2	-1	-2
CCOC(=O)[C@@H]1[C@H]2COc3ccc(Br)cc3[C@@H]2N2C(=O)N(c3ccc(C)cc3)C(=O)[C@]12C	51*	-4	-5	5	.
SMILES	DENV2 CPE	CaV13 FRET inh	S100A4 MyoIIA	AF4-AF9 inh	SIRT5 inh
O=C(CSc1ccc(-c2ccccc2)nn1)N1CCN(c2ccccc2)CC1	-13	-3	-6	5	18*
COc1ccccc1S(=O)(=O)N[C@H]1C=C[C@@H](CC(=O)NCc2cccc(F)c2)O[C@H]1CO	23*	.	3	-2	0
CCCNC(=O)N1C[C@H](C)[C@H](OC)CN(C)C(=O)c2ccc(NS(=O)(=O)CC(F)(F)F)cc2OC[C@@H]1C	4	.	11	-3	4
C[C@H]1CN([C@@H](C)CO)C(=O)c2cccc(NS(C)(=O)=O)c2O[C@@H]1CN(C)C(=O)Nc1cccc2ccccc12	0	.	11	0	4
COc1ccc(S(=O)(=O)N(C)C[C@H]2OCCCC[C@H](C)Oc3ccc(NS(=O)(=O)c4ccc(Cl)cc4)cc3C(=O)N([C@H](C)CO)C[C@H]2C)cc1	21*	.	13	-2	22*
O=C(O)c1ccccc1C(=O)N1N=C2/C(=C/c3cccc([N+](=O)[O-])c3)CCCC2C1c1cccc([N+](=O)[O-])c1 (configuration not stated)	-15	-6	-1	1	24*
Oc1ccccc1/C=N/N1CCN(c2ccccn2)CC1	-2	-2	0	3	-5
COc1cc(O)c(C(CC(=O)N2CCCC(C)C2)c2ccc(N(C)C)cc2)c(OC)c1 (configuration not stated)	3	-5	-9	19	.
Cc1nc(C(F)(F)F)ccc1C(=O)N1CCC1(C)C(=O)NCc1ccc(Cl)cc1 (configuration not stated)	69*	-3	3	-2	-1
CC(=O)NC(C)c1cc(Cl)c2cccnc2c1O (configuration not stated)	.	-5	-2	4	-3
CO[C@H]1CN(C)C(=O)c2cc(NC(=O)NC3CCCCC3)ccc2OC[C@H](C)N(CCc2ccccc2)C[C@H]1C	-1	.	2	3	2
Cc1ccccc1OCCNc1cc(N2CC(C)NC(C)C2)ccc1[N+](=O)[O-] (configuration not stated)	15	-6	0	38*	12
CC(C)CC#Cc1ccc2c(c1)O[C@H](CN(C)C)[C@H](C)CN([C@@H](C)CO)S2(=O)=O	15	.	9	3	0
C#CCOCCOCCOCCNc1nc(N2CCN(C(=O)[C@H](CC(N)=O)n3cc(C(N)[C@@H](C)CC)nn3)CC2)nc(N2CCN(C(=O)[C@H](CCCCN)n3cc([C@@H](N)CC(N)=O)nn3)CC2)n1 (some centres not stated)	-3	-12	1	10	-2
